Results as given in publication PMC6388690 (Journal of medicinal chemistry, 2018).
Counter-ions that a name gives are not always drawn.

Legend:
[1] = Reactivity with GSH monitored by 1H NMR; conditions: 37°C, 1.5–2 equiv GSH, pH 7.4, compared to oridonin
[2] = microsomes
[3] = system: MCF-7 and MDA-MB-231 cells; test: MTT growth inhibition screen in two breast cancer cell lines; assay type: cell-based, human; conditions: MCF-7 and MDA-MB-231, MTT
Summary of the method: (§1)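 MTT proliferation assay: cells seeded at 1 × 10^4 per well and treated with DMSO or test compound at 0.1, 0.33, 1.0, 3.3 and 10 μM for 72 h. MTT reagent added, then OD 560 nm read after 1 h at 37°C. Quadruplicate wells per concentration.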

SK-BR3 cells [4] = test: Colony-formation assay; assay type: cell-based, human; conditions: SK-BR3, low micromolar concentrations, 2 weeks
MDA-MB-231 cells [5] = test: Cellular apoptosis assay; assay type: cell-based, human; conditions: 48 h
Summary of the method: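 MDA-MB-231 cells, 2.5 × 10^5 per well, exposed to DMSO vehicle or test compound (1, 5, 10, 15 or 20 μM) for 48 h. Adherent and floating cells pooled and washed in PBS, then resuspended in PBS with 1% BSA plus Annexin V and dead-cell reagent for 20 min at room temperature. Read immediately on a cell analyzer; mean ± SD, ≥3 independent experiments.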

MCF-7 cells [6] = test: Colony-formation assay; assay type: cell-based, human; conditions: MCF-7, low micromolar concentrations, 2 weeks
MDA-MB-468 cells [7] = test: Colony-formation assay; assay type: cell-based, human; conditions: MDA-MB-468, low micromolar concentrations, 2 weeks
[8] = system: MDA-MB-231 xenograft tumors; test: MDA-MB-231 orthotopic xenograft tumor growth in nude mice; assay type: in vivo; conditions: intraperitoneal; for inhibitory effect on tumor growth compared to vehicle: daily
Summary of the method: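 Female nude mice aged 6–8 weeks, kept in a barrier unit on a 12 h light–dark cycle. Freshly harvested MDA-MB-231 cells (1.0 × 106 in 100 μL PBS) injected into the no. 3 mammary fat pad, then mice randomized into 4 groups. Once tumours reached 80–100 mm3, daily ip test compound (10 or 15 mg/kg), parent natural product or vehicle, all dissolved in DMSO. Tumour volume (V = 0.5 × L × W2) and body weight measured daily; mean ± SEM.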

Bcl-2 to Bax ratio = test: Western-blot analysis of apoptosis biomarkers; assay type: cell-based, human; conditions: MDA-MB-231, 48 h
Summary of the method: (§2)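 MDA-MB-231 cells given DMSO or test compound at several concentrations for 48 h, then lysed. Protein measured by Bradford (BSA standard); 40 μg resolved by SDS-PAGE and transferred to NC membrane. Blocked in 5% nonfat milk, then primaries overnight: Bcl-2 1:200, cleaved PARP 1:500, NF-κB 1:1000, Bax 1:1000, β-actin 1:2000. Secondary antibody applied; bands detected by ECL.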

SK-BR3 cells [9] = test: MTT cell proliferation assay; assay type: cell-based, human
Summary of the method: as §1

MCF-7 cells [10] = test: MTT cell proliferation assay; assay type: cell-based, human
Summary of the method: as §1

MDA-MB-231 cells [11] = test: MTT cell proliferation assay; assay type: cell-based, human
Summary of the method: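 MDA-MB-231 cells seeded at 1 × 10^4 per well, then exposed to DMSO vehicle or test compound at 0.1, 0.33, 1.0, 3.3 and 10 μM for 72 h. Proliferation read by MTT reagent, with OD at 560 nm after 1 h at 37°C. Quadruplicate wells per concentration. Mean ± SD of at least three independent experiments; one-way ANOVA across groups.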

NF-κB (p65) = test: Western-blot analysis of apoptosis biomarkers; assay type: cell-based, human; conditions: MDA-MB-231, 48 h, dose-dependent
Summary of the method: as §2

MDA-MB-468 cells [12] = test: MTT cell proliferation assay; assay type: cell-based, human
Summary of the method: as §1

cleaved PARP = test: Western-blot analysis of apoptosis biomarkers; assay type: cell-based, human; conditions: MDA-MB-231, 48 h, dose-dependent
Summary of the method: as §2

MCF-10A cells = test: Growth inhibition on normal mammary epithelial cells; assay type: cell-based, human; conditions: 48 h
Summary of the method: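 Normal mammary epithelial MCF-10A cells treated for 48 h with varying concentrations of test compound or the parent natural product. Mean ± SD of three independent experiments. Student t-test against the parent natural product at the same concentration.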

MDA-MB-231 cells [13] = test: Colony-formation assay; assay type: cell-based, human; conditions: MDA-MB-231, low micromolar concentrations, 2 weeks
[14] = 2 equiv of GSH at pH 7.4; cited from earlier work
[15] = relatively long time (hours); cited from earlier work
t(8;21) leukemia = conditions: 7.5 and 15 mg/kg; cited from earlier work

In the case of `C=C1C(=O)[C@]23[C@H](OC(=O)[C@H](C)N)[C@H]1CC[C@H]2[C@@]12CO[C@@]3(O)[C@@H](O)[C@@H]1C(C)(C)CC[C@@H]2O.O=C(O)C(F)(F)F` [Compound 14], the “Reactivity / stability of covalent warhead toward GSH (in words)” value [1] is reported as “may enhance the enone’s reactivity”.
In the case of `C=C1C(=O)[C@@]23[C@@H]4OC(C)(C)O[C@@]25OC[C@@]2([C@H]([C@@H]5O)C(C)(C)CC[C@@H]2O)[C@@H]3CC[C@@H]14` [Compound 20], the “Reactivity / stability of covalent warhead toward GSH (in words)” value [1] is reported as “slightly weakens the reactivity of the enone”.
For `CC1(C)O[C@@H]2[C@H]3CC[C@H]4[C@@]56CO[C@@](O1)([C@@H](O)[C@@H]5C(C)(C)CC[C@@H]6O)[C@@]24C(=O)C31CN1` (stereo partly drawn) [Compound 25, (2R,3′S,3a′R,3a1′R,6a′R,7′S,11′S,11a′S)-7′,11′-Dihydroxy-5′,5′,8′,8′-tetramethyldecahydro-2′H-spiro[aziridine-2,15′-[6a,11a]-(epoxymethano)[3,3a1]ethanophenanthro[1,10-de][1,3]dioxin]-14’-one], the “microsomal stability compared to oridonin” value [2] was “higher microsomal and plasma stability”.
In the case of `C=CCNc1nc2c(s1)CC(C)(C)[C@H]1[C@H](O)[C@]3(O)OC[C@@]21[C@@H]1CC[C@@H]2[C@@H](O)[C@@]13C(=O)C21CN1C(=O)OCC1c2ccccc2-c2ccccc21` (stereo partly drawn) [Compound 42], the “antiproliferative activity (in words)” value [3] is reported as “moderate activities”.
For `C=CCNc1nc2c(s1)CC(C)(C)[C@H]1[C@H](O)[C@]3(O)OC[C@@]21[C@@H]1CC[C@@H]2[C@@H](O)[C@@]13C(=O)C21CN1` (stereo partly drawn) [Compound 43], the “antiproliferative activity (in words)” value [3] was “moderate activities”.
For `C=CC(=O)N1CC12C(=O)[C@@]13[C@@H]4OC(C)(C)O[C@@]15OC[C@@]1([C@H]([C@@H]5O)C(C)(C)CC[C@@H]1O)[C@@H]3CC[C@H]42` (stereo partly drawn) [Compound 44], the “inhibition of colony formation” value (SK-BR3 cells [4]) was “significantly inhibit the colony formation”, the “apoptotic cells (early and late apoptosis together)” value (“apoptotic cells” below) (MDA-MB-231 cells [5]; 10 μM) was 18.2% and the “apoptotic cells” value (MDA-MB-231 cells [5]; 15 μM) was 26.8%. For the same molecule, the “apoptotic cells” value (MDA-MB-231 cells [5]; 20 μM) was 47.6%, the “inhibition of colony formation” value (MCF-7 cells [6]) was “significantly inhibit the colony formation” and the “inhibition of colony formation” value (MDA-MB-468 cells [7]) was “significantly inhibit the colony formation”. The “antitumor efficacy, 44 versus oridonin” value ([8]; 10 mg/kg) was “comparable efficacy”, the “inhibitory effect on tumor growth compared to vehicle” value ([8]; 10 mg/kg) was “significant inhibitory effect” and the “inhibitory effect on tumor growth compared to vehicle” value ([8]; 15 mg/kg) was “significant inhibitory effect”. The “inhibitory effect on tumor growth compared to the oridonin group” value ([8]; 15 mg/kg, one-way ANOVA p = 0.0023) was “better inhibitory effect”, the “ratio of Bcl-2 to Bax” value (Bcl-2 to Bax ratio) was “reduced” and the “suppression of proliferation (dose-dependent)” value (shortened to “suppression of proliferation”) (SK-BR3 cells [9]) was “suppressed the proliferation”. The “suppression of proliferation” value (MCF-7 cells [10]) was “suppressed the proliferation”, the “suppression of proliferation” value (MDA-MB-231 cells [11]) was “suppressed the proliferation” and the “NF-κB (p65) protein expression” value (NF-κB (p65)) was “down-regulation”. For the same molecule, the “suppression of proliferation” value (MDA-MB-468 cells [12]) was “suppressed the proliferation”, the “cleaved PARP expression” value (cleaved PARP) was “up-regulation” and the “growth-inhibitory activity against MCF-10A in comparison to oridonin” value (MCF-10A cells; 0–10 μM) was “comparable”. The “growth-inhibitory activity against MCF-10A in comparison to oridonin” value (MCF-10A cells; 15~100 μM) was “significantly lower” and the “inhibition of colony formation” value (MDA-MB-231 cells [13]) was “significantly inhibit the colony formation”.
In the case of `CCC(=O)N1CC12C(=O)[C@@]13[C@@H]4OC(C)(C)O[C@@]15OC[C@@]1([C@H]([C@@H]5O)C(C)(C)CC[C@@H]1O)[C@@H]3CC[C@H]42` (stereo partly drawn) [Compound 45], the “antiproliferative activity (in words)” value [3] is reported as “complete loss of activity”.
For `COC(=O)/C=C/C(=O)OC` [dimethyl fumarate], the “half-life with GSH” value [14] is listed as 50 to 60 min.
For `C=C1C(=O)[C@]23[C@H](O)[C@H]1CC[C@H]2[C@@]12CO[C@]3(O)[C@@H](O)[C@@H]1C(C)(C)CC[C@@H]2O` [oridonin], the “antitumor efficacy, 44 versus oridonin” value ([8]; 10 mg/kg) is listed as “comparable efficacy”, the “stability in strong acidic or basic media” value [15] is listed as “not stable” and the “inhibition of tumor growth” value (t(8;21) leukemia) is listed as “Inhibition of tumor growth in t(8;21) leukemia murine model (7.5 and 15 mg/kg)”.
